Measurements: ChEMBL document CHEMBL1123609, “Synthesis, conformational considerations, and estrogen receptor binding of diastereoisomers and enantiomers of 1-[4-[2-(dimethylamino)ethoxy]phenyl]-1,2-diphenylbutane (dihydrotamoxifen)” (1987)

How the values were obtained:
MCF7 [1] = experiment: Effect on the MCF-7 cell proliferation at 10e-7 M; assay type: functional, Homo sapiens
Outline: (§1)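 MCF-7 cells seeded at 5000 cells/mL; compounds added after 24 h, final 10^-8, 10^-7 and 10^-6 M, alone or with 10^-8 M estradiol. After 5 days of culture, monolayer fixed in 90% ethanol and stained with hematoxylin; absorbance read at 540 nm as a measure of cell number. Mean of four separate cultures, expressed as percentage of control.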

MCF7 [2] = experiment: Effect on the MCF-7 cell growth at 10e-6 M; assay type: functional, Homo sapiens; outline: as §1
MCF7 [3] = experiment: Effect on the MCF-7 cell proliferation at 10e-8 M; assay type: functional, Homo sapiens; outline: as §1
[4] = molecular target: Estrogen receptor (Homo sapiens) (UniProt Q92731+P03372); experiment: Relative binding affinity for estrogen receptor of MCF-7 cells; assay type: cell-based; conditions: MCF7
Outline: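 Whole MCF-7 cells incubated 50 min at 37 °C with 10^-9 M [3H]estradiol, without or with test compound or unlabeled estradiol reference (10^-10 to 10^-6 M). Bound material extracted with EtOH and receptor-bound [3H]estradiol measured. RBA calculated as in the calf uterine cytosol competition assay.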

Row | Structure (SMILES) | Activity (MCF7 [1]) | Activity (MCF7 [2]) | Activity (MCF7 [3]) | Relative binding affinity [4]
1 | CC/C(=C(\c1ccccc1)c1ccc(O)cc1)c1ccccc1.C[C@]12CC[C@@H]3c4ccc(O)cc4CC[C@H]3[C@@H]1CC[C@@H]2O | 0.138 | 0.108 | 0.229 | –
2 | CC[C@@H](c1ccccc1)[C@H](c1ccccc1)c1ccc(OCCN(C)C)cc1 | – | – | – | 0.02
3 | CC/C(=C(/c1ccccc1)c1ccc(O)cc1)c1ccccc1.C[C@]12CC[C@@H]3c4ccc(O)cc4CC[C@H]3[C@@H]1CC[C@H]2O | 0.607 | 0.41 | 0.696 | –
4 | CC/C(=C(/c1ccccc1)c1ccc(O)cc1)c1ccccc1 | 0.486 | 0.428 | 0.557 | –
5 | CC/C(=C(\c1ccccc1)c1ccc(O)cc1)c1ccccc1 | 0.12 | 0.131 | 0.121 | –
6 | CC[C@H](c1ccccc1)[C@@H](c1ccccc1)c1ccc(OCCN(C)C)cc1 | – | – | – | 0.04
